Some results are limits rather than exact numbers.

The results in this text go back to ChEMBL document CHEMBL3632461 (J Med Chem, 2015).

Data set [1] can be described thus: Drug excretion in cynomolgus monkey urine at 1 mg/kg, iv. The following applies: read-out: Drug excretion. In kind it is ADME, organism-based, Macaca fascicularis. In short, it runs like this:
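Male animals (beagle dogs 12 kg, Wistar-Han rats 250 g, cynomolgus monkeys 7 kg), fasted overnight and fed 1.0 or 2.0 h after dosing, water ad libitum. Dosed iv at 1 mg/kg in saline or 12% sulfobutyl ether β-cyclodextrin. Fraction of the iv dose excreted unchanged in urine.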

The next data set addresses Cytochrome P450 3A4 (Homo sapiens, UniProt P08684). In words: Time-dependent inhibition of CYP3A4 in human liver microsomes. It is filed as ADME. In short, it runs like this:
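Time- and concentration-dependent CYP inhibition assessed by an IC₅₀ shift assay in human liver microsomes.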
For orientation: Liver microsomes are a subcellular fraction often used to study metabolism.

Sequence of Cytochrome P450 3A4 (P08684 whole entry): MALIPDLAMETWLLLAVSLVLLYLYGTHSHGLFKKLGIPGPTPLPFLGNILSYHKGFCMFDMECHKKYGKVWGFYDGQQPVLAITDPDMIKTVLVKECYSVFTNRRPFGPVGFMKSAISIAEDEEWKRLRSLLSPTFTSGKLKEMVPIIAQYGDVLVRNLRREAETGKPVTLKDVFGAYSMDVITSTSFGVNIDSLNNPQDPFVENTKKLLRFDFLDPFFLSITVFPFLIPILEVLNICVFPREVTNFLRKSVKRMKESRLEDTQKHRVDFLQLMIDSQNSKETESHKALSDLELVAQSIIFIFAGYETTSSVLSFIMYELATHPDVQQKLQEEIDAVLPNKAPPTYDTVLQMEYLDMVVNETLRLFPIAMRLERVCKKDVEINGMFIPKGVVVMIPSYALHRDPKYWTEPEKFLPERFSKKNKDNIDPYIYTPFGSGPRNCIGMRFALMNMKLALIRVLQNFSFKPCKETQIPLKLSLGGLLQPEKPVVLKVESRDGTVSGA

A word on the IC50: it is the concentration needed to halve the response being measured. For `COc1ccc(Cl)cc1-c1cc(=O)[nH]c(=S)n1CC(N)=O` [PF-06282999], the dose excreted in data set [1] was found to be 26%. The IC50 at Cytochrome P450 3A4 is greater than 100 µM.
